The list is not random: actives were taken first. Their share in the collection is about 3.3%.
5HT1a ag = human 5-HT1a receptor agonists, primary screen, cell-based, CHO, Ga15 NFAT-bla reporter; 5-hydroxytryptamine receptor 1A (Homo sapiens), P08908; CHO 5-HT1a Ga15 NFAT-bla reporter, FRET ratio; 0% basal, 100% maximal reference agonist; activation, % at 10 µM; 0.56% of 65,000 active; AID 567, 2006;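 active = activation above the screen-wide mean activation plus 3 SD, cut at about 19% in these data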;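 also: 0% = DMSO wells and 100% = 5-CT at EC100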
Jurkat tox 60K = cytotoxicity toward Jurkat T cells, primary screen, cytotoxicity control, cell-based, Jurkat E6.1, 60K MLSMR library | AID 463, 2006 | 1.2% of 56,000 active | Jurkat E6.1 viability, ATP luminescence, 48 h | inhibition, % at 4 µM;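 active = inhibition above the mean inhibition of all tested compounds plus 3 SD, cut at about 28% in these data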
HTR1E agonist = 5-HT1E receptor agonists, primary screen, cell-based, HTS; 5-hydroxytryptamine receptor 1E (Homo sapiens), P28566; CHO 5-HT1E Ga15 NFAT-bla reporter, FRET; 0% DMSO wells, 100% control agonist wells; activation, % at 6 µM; 0.69% of 65,000 active; AID 574, 2007;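 active = activation above a set limit, the screen-wide mean activation plus 3 SD, cut at about 8.5% in these data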;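 also: 100% = positive control agonist at 1 µM giving full maximal response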
Target sequence (P28566 whole entry, looked up): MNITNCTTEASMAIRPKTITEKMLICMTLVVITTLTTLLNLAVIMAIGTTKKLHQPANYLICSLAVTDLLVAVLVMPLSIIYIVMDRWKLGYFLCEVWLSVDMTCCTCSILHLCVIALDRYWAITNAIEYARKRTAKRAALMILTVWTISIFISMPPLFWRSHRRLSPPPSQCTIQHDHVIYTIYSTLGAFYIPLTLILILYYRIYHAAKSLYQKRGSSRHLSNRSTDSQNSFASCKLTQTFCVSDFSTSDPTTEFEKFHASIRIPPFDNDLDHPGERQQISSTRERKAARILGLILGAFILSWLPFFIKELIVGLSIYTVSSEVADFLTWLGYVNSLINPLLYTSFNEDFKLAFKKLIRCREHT
HEK293 NFkB inh = inhibitors of PMA/ionomycin-induced NF-kB reporter, primary screen, antigen receptor NF-kB inhibitor project, cell-based, HEK-293 luciferase reporter, luminescence. inhibition, % at 3 µM. 0.21% of 62,000 active. AID 465, 2006. HEK-293 NF-kB luciferase reporter;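 active = inhibition above the mean of all tested compounds plus 3 SD, cut at about 40% in these data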;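 also: 0% = stimulated DMSO wells and 100% = 10 µM reference inhibitor 5653914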
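System – HEK-293 cells with stable firefly luciferase reporter driven by four HIV NF-kB elements · Doses – one dose, 3 µM · Schedule – 1 h compound pre-incubation, 16 h PMA/ionomycin at 37 °C · Technique – luminescence from luciferase substrate reagent · Measure – percent inhibition normalized per plate to DMSO and reference-inhibitor controls · Replicates – tested once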
5HT1E antag = 5-HT1E receptor antagonists, primary screen, cell-based, HTS; 5-hydroxytryptamine receptor 1E (Homo sapiens), P28566; CHO 5-HT1E Ga15 NFAT-bla reporter, FRET, antagonist; inhibition, % at 6 µM; 0.99% of 65,000 active; AID 571, 2007;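 active = inhibition above a set limit, the mean inhibition across every tested compound plus 3 SD, cut at about 29% in these data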;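 also: signal is the 460 over 535 nm emission ratio of beta-lactamase substrate; 0% = agonist plus DMSO wells and 100% = wells without agonist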
5HT1a antag = human 5-HT1a receptor antagonists, primary screen, cell-based, CHO, Ga15 NFAT-bla reporter; 5-hydroxytryptamine receptor 1A (Homo sapiens), P08908; CHO 5-HT1a Ga15 NFAT-bla reporter, antagonist mode; inhibition, % at 10 µM; 0.68% of 62,000 active; AID 612, 2007;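 active = inhibition above the mean of all tested compounds plus 3 SD, cut at about 43% in these data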;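 also: receptor stimulated by 5-CT agonist at 100 nM near EC80; beta-lactamase reporter measured by ratiometric fluorescence of a cleavable substrate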
An asterisk follows results filed as active; / = no result shown.

SMILES | 5HT1a ag | Jurkat tox 60K | HTR1E agonist | HEK293 NFkB inh | 5HT1E antag | 5HT1a antag
Fc1ccccc1CSc1nnnn1-c1ccc2c(c1)OCO2 | -2 | 10 | -1 | -14 | 35* | 22
N#CCSc1nc2sc3c(c2c(=O)n1C1CCCCC1)CCCC3 | 7 | / | 13* | / | 6 | /
COc1cccc(-c2cc(C(=O)Nc3cccc(O)c3)no2)c1 | -3 | 49* | 0 | 20 | -8 | 2
CCOCCCNC(=O)CN1CCN(Cc2ccccc2C)C1=O | -5 | -3 | -1 | 14 | -3 | 9
N#C/C(=C(/O)COC(=O)Cc1c[nH]c2ccccc12)c1nc2ccccc2[nH]1 | 32* | -3 | 5 | 4 | -1 | 12
COC(=O)c1ccc(C(=O)OC)c(NC(=O)c2oc(C)nc2C)c1 | -1 | -6 | 0 | 8 | 2 | 10
CC(C)Nc1nc(C#N)nc(NC(C)C)n1 | 1 | 11 | 0 | 12 | 31* | -1
Cc1cc(-c2cc(N)n(-c3ccccc3)n2)c(C)n1C1CCCC1 | -1 | 2 | 0 | -4 | -1 | 11
Cc1ccccc1CN1CCN(CC(=O)NCc2ccc3c(c2)OCO3)C1=O | -3 | / | 0 | 12 | -2 | 7
COc1cccc(C(=O)Cn2c(=N)n(C)c3ccccc32)c1 | 0 | 0 | 1 | -62 | 11 | 47*
COc1cc2c(cc1NC(=O)CCCN1C(=O)CCC1=O)oc1ccccc12 | 11 | 2 | 0 | 5 | -2 | -8
O=C(NCC1CCCO1)c1csc2c1CCCC2 (stereo not drawn) | 1 | -2 | 0 | 1 | 5 | 0
O=C(CC1Oc2ccccc2NC1=O)NCCc1ccccc1 (stereo not drawn) | 49* | 0 | 1 | 7 | 1 | 8
O=C(Nc1nc(-c2cc(Cl)sc2Cl)cs1)c1cccs1 | 279* | 3 | 1 | 5 | -1 | 49*
Cc1cc(C(=O)OCC(=O)Nc2ccc(F)cc2)c(C)o1 | -2 | / | -1 | 13 | 17 | -4
CCCCOc1ccccc1C1CC(=O)NC2=C1C(=O)CCC2 (stereo not drawn) | -2 | 74* | 2 | 18 | 29* | 16
CC(C)c1nnc(NC(=O)Cn2nc(-c3ccc4c(c3)OCCO4)ccc2=O)s1 | -2 | 10 | 14* | 15 | 0 | -1
COc1cccc(C(=O)N2CCN(S(=O)(=O)Cc3ccccc3)CC2)c1OC | -3 | / | 0 | / | 4 | /
CC(C)=CCC(C)(C)CNC(=O)NC1CCCCC1 | -2 | / | -1 | / | 99* | /
CCn1c(NC(=O)c2cccc(Cn3cc(Cl)cn3)c2)nc2ccccc21 | -1 | 75* | 2 | 4 | -5 | 16
C=CCn1c(=N)c(C(=O)NCCCOC)cc2c(=O)n3cc(C)ccc3nc21 | 15 | -7 | 4 | -6 | -5 | -34
CC(C)CCNC(=O)Cn1c(=O)oc2cc(S(=O)(=O)N3CCc4ccccc43)ccc21 | 1 | -4 | -1 | 11 | 35* | 30
COc1ccc(OC)c(NC(=O)C2CCCCC2C(=O)O)c1 (stereo not drawn) | 0 | 3 | 15* | 6 | -5 | -12
O=c1c2[nH]c3ccc(F)cc3c2ncn1CCCn1ccnc1 | 13 | 33* | 0 | 19 | 0 | -5
COc1cc2c(cc1NC(=O)CC1SC(N3CCCC3)=NC1=O)oc1ccccc12 (stereo not drawn) | -5 | 0 | 1 | -6 | 5 | 7
SMILES | 5HT1a ag | Jurkat tox 60K | HTR1E agonist | HEK293 NFkB inh | 5HT1E antag | 5HT1a antag
COc1cc2c(cc1OC)-c1cc(Nc3ccc4c(c3)OCCO4)nc(=O)n1CC2 | -1 | 2 | 0 | 30 | 40* | 14
CCOC(=O)N1CCC(Nc2c(NCCCN(CC)c3cccc(C)c3)c(=O)c2=O)CC1 | -2 | 5 | 22* | 4 | -8 | -16
O=C(CN1CCC(n2nnc3cc(F)ccc32)CC1)Nc1ccccc1N1CCOCC1 | 3 | 6 | 0 | 9 | 14 | 3
COc1c2occc2c(OC)c2c(=O)cc(C(F)(F)C(F)(F)F)oc12 | -3 | -5 | 0 | 17 | -5 | -4
Cc1ccc(C(=O)CSc2nnc(COc3cccc4cccnc34)o2)cc1 | -2 | 2 | 0 | 18 | 10 | -3
CCCCCOC(=O)c1[nH]c2c(c1C)C(=O)CC(c1ccco1)C2 (stereo not drawn) | 1 | 101* | -1 | 38 | 82* | 66*
CCOC(=O)c1c(C)c(C(=O)Nc2ccc3c(c2)OCCO3)c(C)n1CC | -4 | 48* | -1 | 12 | -1 | 25
C=CCn1c(=N)c(C(=O)NCCCOC)cc2c(=O)n3ccccc3nc21 | 20* | 2 | 6 | 2 | -3 | -18
CCn1ncc(C2=NOC(C(=O)Nc3c(C)n(C)n(-c4ccccc4)c3=O)C2)c1C (stereo not drawn) | 2 | -16 | 1 | 0 | -6 | 3
O=C1NC(Nc2nccs2)(C(F)(F)F)C(=O)N1CCc1ccccc1 (stereo not drawn) | -1 | 4 | -1 | 22 | -3 | 4
O=C1CC(C(=O)N2CCOCC2)C2(CCCC2)O1 (stereo not drawn) | -1 | -5 | 0 | 16 | -4 | 16
CCCSc1nnc(Sc2nnnn2-c2ccccc2)s1 | -1 | 98* | 0 | 27 | 7 | 14
Cc1nn(C(C)C(=O)N2CCN(c3ccccn3)CC2)c(=O)c2cc3occc3n12 (stereo not drawn) | -1 | -7 | 0 | 20 | -7 | -10
COc1ccccc1C1C=C(c2ccc(C)cc2)Nc2nnnn21 (stereo not drawn) | 1 | 36* | 0 | -2 | 11 | 5
OC1CN=C2C=CC=CN2C1 (stereo not drawn) | -1 | -3 | -1 | 6 | -5 | 1
Cc1cc(C)c2cc(CN(CC3CCCO3)S(=O)(=O)c3ccc4c(c3)OCCO4)c(=O)[nH]c2c1 (stereo not drawn) | 4 | 1 | 0 | 22 | -7 | -6
CCN1C(=O)c2cccc3c(NC(=O)c4ccc(S(=O)(=O)N5CCOCC5)cc4)ccc1c23 | -3 | 7 | 0 | 12 | 22 | -7
COC(=O)c1[nH]c2ccc(C)cc2c1NC(=O)CN1CCN(Cc2ccccc2)CC1 | 1 | 6 | 1 | 15 | 1 | -5
COCCn1c(SCc2c(F)cccc2Cl)nc2c1c(=O)[nH]c(=O)n2C | -1 | / | 0 | / | -1 | /

Screens deposited in PubChem by The Scripps Research Institute Molecular Screening Center.
